According to PMC2248718 (The Journal of General Physiology, 2008):

Experiments:
[1] = biological target: wild-type SUR2A/Kir6.2 KATP channels expressed in HEK293 cells (UniProt P70170+Q14654); test: Inside-out patch-clamp of recombinant wild-type KATP channels; format: cell-based; settings: WT
[2] = system: ED mutant SUR2A/Kir6.2 channels; test: Inside-out patch-clamp of ED domain mutant KATP channels; format: cell-based; settings: ED mutants; 300 μM MgADP, channels inhibited by 300 μM ATP
In short: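 SUR2A (wild type or ED-mutated) was transiently cotransfected with Kir6.2 (5 μg:1 μg, plus 0.5 μg GFP reporter) into HEK293 cells grown in DMEM/10% FBS/2 mM glutamine, and recorded 48–72 h later. Inside-out patches at −60 mV, 32 ± 1°C. Pipette (mM): KCl 140, CaCl₂ 1, MgCl₂ 1, HEPES-KOH 5, pH 7.3. Bath (mM): KCl 140, MgCl₂ 1, EGTA 5, HEPES-KOH 5, pH 7.3, with nucleotides and drugs added.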

[3] = biological target: wild-type SUR2A (NBD1) coexpressed with Kir6.2, HEK293 membranes (Mus musculus, UniProt P70170); test: 8-azido-[γ-32P]ATP photoaffinity labeling, post-incubation with ADP, wild type; format: binding; settings: WT; MgADP titration 0.05 to 1.0 mM
[4] = system: ED-mutated SUR2A (entire deletion and Q/N mutants) coexpressed with Kir6.2, HEK293 membranes; test: 8-azido-[γ-32P]ATP photoaffinity labeling, post-incubation with ADP, ED mutants; format: binding; settings: ED-mutated constructs; MgADP 0.05 to 1.0 mM
[5] = biological target: SUR2A entire deletion (Δ948–962)/Kir6.2 KATP channels expressed in HEK293 cells (UniProt P70170+Q14654, DEL948-962); test: Inside-out patch-clamp of entire ED deletion KATP channels; format: cell-based; settings: glyburide 10 μM, monophasic response
[6] = system: SUR2A entire Q/N mutant/Kir6.2 KATP channels expressed in HEK293 cells; test: Inside-out patch-clamp of entire Q/N mutant KATP channels; format: cell-based; settings: glyburide 10 μM

Question: How did the “Reversal of ATP-induced channel inhibition by MgADP” value ([1]; 300 μM MgADP, channels inhibited by 300 μM ATP) turn out when `Nc1ncnc2c1ncn2[C@@H]1O[C@H](COP(=O)([O-])OP(=O)([O-])O)[C@@H](O)[C@H]1O.[Mg+2]` [MgADP] was run?
Answer: readily reversed

Question: What about the “Reversal of ATP-induced channel inhibition by MgADP” value [2] of the same molecule?
Answer: unable to reverse such inhibition

Question: And the “MgADP concentration at maximum increase of 8-azido-[γ-32P]ATP labeling” value [3]?
Answer: 500 µM

Question: And the “Effect of MgADP on 8-azido-[γ-32P]ATP labeling” value [4]?
Answer: did not affect labeling

Question: With `COc1ccc(Cl)cc1C(=O)NCCc1ccc(S(=O)(=O)NC(=O)NC2CCCCC2)cc1` [glyburide] as the molecule, how does the “Pattern of glyburide blockade in the presence of MgADP” value ([1]; glyburide 10 μM, 300 μM MgADP) read?
Answer: both phases were blunted

Question: And the “Profile of glyburide inhibition in the presence of AMP-PNP” value ([1]; glyburide 10 μM, AMP-PNP 50 μM)?
Answer: indistinguishable from the effect of glyburide in the absence of nucleotides

Question: And the “Fast phase: instantaneous blockade, fraction of the channel population” value ([1]; glyburide 10 μM, no nucleotides)?
Answer: 59 ± 11%

Question: And the “Slow phase: gradual dissipation of channel activity” value ([1]; glyburide 10 μM, no nucleotides, within 2–3 min)?
Answer: 93 ± 3%

Question: What about the “Glyburide-induced reduction in overall channel activity” value [5] of the same molecule?
Answer: 21 ± 5%

Question: And the “Glyburide responsiveness compared with wild type” value [6]?
Answer: reduced glyburide responsiveness

Question: With `CC(N/C(=N\C#N)Nc1ccncc1)C(C)(C)C` (centres unmarked) [pinacidil] as the molecule, how does the “Channel activity reversed by pinacidil against ATP inhibition” value ([1]; 50 μM pinacidil, 300 μM ATP, relative to activity in the absence of nucleotides) read?
Answer: close to the maximum level
